Measured values published in ChEMBL document CHEMBL4665698, “Triple-Negative Breast Cancer Cells Exhibit Differential Sensitivity to Cardenolides from Calotropis gigantea” (J Nat Prod, 2020).
pEC50, pIC50: −log10 of the molar value. The source made the active and inactive calls. The rule behind the calls is not given here.

What was measured:
[1] = system: BT-549; experiment: Cytotoxicity against human BT-549 cells assessed as reduction in cell viability after 48 hrs by SRB assay; format: functional, cell-based; details: BT-549, 48 h
In short: (§1)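 Cells exposed to compounds for 48 h; growth inhibition and cytotoxicity read by sulforhodamine B staining. Concentration-response curves fit by four-parameter non-linear regression; IC50 is the concentration giving 50% reduction in cell density versus DMSO vehicle. Cells grown at 37 °C, 5% CO2 (Hs578T in DMEM with 10% FBS and 50 µg/mL gentamicin).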

[2] = Selectivity index, ratio of IC50 for human MDA-MB-231 cells to IC50 for human BT-549 cells; format: functional
[3] = system: MDA-MB-231; experiment: Cytotoxicity against human MDA-MB-231 cells assessed as reduction in cell viability after 48 hrs by SRB assay; format: functional, cell-based; details: MDA-MB-231, 48 h; in short: as §1
[4] = Inhibition of porcine cerebral cortex Na+/K+-ATPase after 15 mins by ADP-Glo reagent based assay; parameters: species or system Sus scrofa
[5] = system: Hs-578T; experiment: Cytotoxicity against human Hs-578T cells assessed as reduction in cell viability after 48 hrs by SRB assay; format: functional, cell-based; in short: as §1
[6] = system: HCC70; experiment: Cytotoxicity against human HCC70 cells assessed as reduction in cell viability after 48 hrs by SRB assay; format: functional, cell-based; details: HCC70, 48 h; in short: as §1
[7] = system: CAL-51; experiment: Cytotoxicity against human CAL-51 cells assessed as reduction in cell viability after 48 hrs by SRB assay; format: functional, cell-based; details: CAL-51, 48 h; in short: as §1
[8] = system: HCC1937; experiment: Cytotoxicity against human HCC1937 cells assessed as reduction in cell viability after 48 hrs by SRB assay; format: functional, cell-based; details: HCC1937, 48 h; in short: as §1
[9] = system: MDA-MB-468; experiment: Cytotoxicity against human MDA-MB-468 cells assessed as reduction in cell viability after 48 hrs by SRB assay; format: functional, cell-based; details: MDA-MB-468, 48 h; in short: as §1
[10] = system: SUM185PE; experiment: Cytotoxicity against human SUM185PE cells assessed as reduction in cell viability after 48 hrs by SRB assay; format: functional, cell-based
In short: (§2)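 Cells grown at 37 °C in humidified 5% CO2 and exposed to compounds for 48 h. Antiproliferative and cytotoxic effects read by sulforhodamine B staining of cell density. Concentration-response curves fit by four-parameter non-linear regression. IC50 taken as the concentration giving 50% reduction in cell density relative to DMSO vehicle.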

[11] = system: HCC1806; experiment: Cytotoxicity against human HCC1806 cells assessed as reduction in cell viability after 48 hrs by SRB assay; format: functional, cell-based; details: HCC1806, 48 h; in short: as §1
[12] = system: MDA-MB-453; experiment: Cytotoxicity against human MDA-MB-453 cells assessed as reduction in cell viability after 48 hrs by SRB assay; format: functional, cell-based; details: MDA-MB-453, 48 h; in short: as §2
[13] = Induction of intracellular Ca2+ concentration in human BT-549 cells at 150 nM after 2 hrs by Cal520-AM dye-based fluorescence assay relative to control; format: functional
In short: (§3)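 BT-549 and MDA-MB-231 cells in 96-well optical plates at 60–80% confluency, loaded with 2.5 µM Cal-520 AM and 0.2% Pluronic F-127 for 30 min at 37 °C. Same field imaged at 4× at T0 and 2 h after 150 nM compound. Per-cell corrected total fluorescence normalized to T0; two-way ANOVA with Bonferroni test, n = 291–531 cells.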

[14] = system: MDA-MB-231; experiment: Induction of intracellular Ca2+ concentration in human MDA-MB-231 cells at 150 nM after 2 hrs by Cal520-AM dye-based fluorescence assay; format: functional, cell-based; in short: as §3
[15] = system: BT-549; experiment: Induction of intracellular Ca2+ concentration in human BT-549 cells at 150 to 500 nM after 3 hrs by Cal520-AM dye-based fluorescence assay; format: functional, cell-based; details: dose nM 150-500, time 3.0 hrs
In short: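 BT-549 cells on coverslips at 60–80% confluency, loaded with 2.5 µM Cal-520 AM plus 0.2% Pluronic F-127 for 30 min at 37 °C, then washed. Imaged at 20× at T0 and 3 h after 150 or 500 nM compound, multiple fields. Per-cell corrected total fluorescence normalized to T0, versus DMSO; two-way ANOVA with Dunnett's test, n = 102–242 cells.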

| Structure (SMILES) | pIC50 [1] | Ratio IC50 [2] | pIC50 [3] | pEC50 [4] | pIC50 [5] | pIC50 [6] | pIC50 [7] | pIC50 [8] | pIC50 [9] | pIC50 [10] | pIC50 [11] | pIC50 [12] | fold change (FC) [13] | Activity [14] | Activity [15] |
| --- | --- | --- | --- | --- | --- | --- | --- | --- | --- | --- | --- | --- | --- | --- | --- |
| C[C@]12CC[C@H](O)C[C@@H]1CC[C@@H]1[C@@H]2CC[C@]2(C)[C@@H](C3=CC(=O)OC3)CC[C@]12O | 5.41 | >8 | < 4.52 | 5.68 | 5.44 |  |  |  |  |  |  |  |  |  |  |
| C[C@H]1O[C@@H](O[C@H]2CC[C@@]3(CO)[C@@H](CC[C@@H]4[C@@H]3CC[C@]3(C)[C@@H](C5=CC(=O)OC5)CC[C@]43O)C2)[C@H](O)[C@H](O)[C@@H]1O | 6.92 | 10 | 5.90 | 6.30 | 6.42 |  |  |  |  |  |  |  |  |  |  |
| C[C@H]1O[C@@H](O[C@@H]2C[C@@H]3CC[C@@H]4[C@H](CC[C@]5(C)[C@@H](C6=CC(=O)OC6)CC[C@]45O)[C@@]3(C=O)C[C@H]2O)[C@H](O)[C@H](O)[C@@H]1O | 5.85 | 7 | 5.00 | 5.60 | 5.41 |  |  |  |  |  |  |  |  |  |  |
| C[C@H]1O[C@@H](O[C@H]2[C@@H](O)C[C@H](O[C@H]3[C@@H](O)C[C@H](O[C@H]4CC[C@@]5(C)[C@H](CC[C@@H]6[C@@H]5C[C@@H](O)[C@]5(C)[C@@H](C7=CC(=O)OC7)CC[C@]65O)C4)O[C@@H]3C)O[C@@H]2C)C[C@H](O)[C@@H]1O [DIGOXIN] | 7.29 |  | 6.32 |  | 7.16 | 6.19 | 6.89 | 6.26 | 6.64 | 6.55 | 6.55 | 6.64 |  |  |  |
| C[C@@H]1C[C@H](O)[C@]2(O)O[C@@H]3C[C@@]4(C=O)[C@@H](CC[C@@H]5[C@@H]4CC[C@]4(C)[C@@H](C6=CC(=O)OC6)CC[C@]54O)C[C@H]3O[C@@H]2O1 [CALOTROPIN] | 7.52 | 15 | 6.36 | 6.44 | 7.22 |  |  |  |  |  |  |  | 2 | Active | Active |
| C[C@H]1O[C@H]2O[C@@H]3C[C@@H]4CC[C@@H]5[C@H](CC[C@]6(C)[C@@H](C7=CC(=O)OC7)CC[C@]56O)[C@@]4(C=O)C[C@H]3O[C@@]2(O)[C@H](O)[C@@H]1O | 7.31 | 13 | 6.20 | 6.52 | 6.92 |  |  |  |  |  |  |  |  |  |  |
| C[C@H]1O[C@@H](O[C@H]2CC[C@@]3(CO)[C@@H](CC[C@@H]4[C@@H]3CC[C@]3(C)[C@@H](C5=CC(=O)OC5)CC[C@]43O)C2)[C@H](O)[C@H](O)[C@@H]1O[C@@H]1O[C@H](CO)[C@@H](O)[C@H](O)[C@H]1O | 7.15 | 14 | 6.01 | 6.22 | 6.52 |  |  |  |  |  |  |  |  |  |  |
| C[C@@H]1C[C@@]2(N=CCS2)[C@]2(O)O[C@@H]3C[C@@]4(C=O)[C@@H](CC[C@@H]5[C@@H]4CC[C@]4(C)[C@@H](C6=CC(=O)OC6)CC[C@]54O)C[C@H]3O[C@@H]2O1 [USCHARIN] | 7.84 | 7 | 6.99 | 6.04 | 7.47 |  |  |  |  |  |  |  |  |  |  |
| C[C@]12CC[C@H]3[C@@H](CC[C@H]4C[C@@H](O)CC[C@@]43CO)[C@@]1(O)CC[C@@H]2C1=CC(=O)OC1 [COROGLAUCIGENIN] | 5.64 | 9 | 4.70 | 5.96 | 5.74 |  |  |  |  |  |  |  |  |  |  |
| C[C@]12CC[C@H](O[C@@H]3O[C@H](CO)[C@@H](O)[C@H](O)[C@H]3O)C[C@@H]1CC[C@@H]1[C@@H]2CC[C@]2(C)[C@@H](C3=CC(=O)OC3)CC[C@]12O [DESGLUCOUZARIN] | 5.74 | 6 | 5.00 | 5.96 | 5.80 |  |  |  |  |  |  |  |  |  |  |
